Legend:
[1] = molecular target: T1, Muscarinic acetylcholine receptor M1 (Rattus norvegicus, UniProt P08482); test: Compound was evaluated for its binding affinity towards M1 receptor in rat cortex
T1 sequence (P08482 whole entry): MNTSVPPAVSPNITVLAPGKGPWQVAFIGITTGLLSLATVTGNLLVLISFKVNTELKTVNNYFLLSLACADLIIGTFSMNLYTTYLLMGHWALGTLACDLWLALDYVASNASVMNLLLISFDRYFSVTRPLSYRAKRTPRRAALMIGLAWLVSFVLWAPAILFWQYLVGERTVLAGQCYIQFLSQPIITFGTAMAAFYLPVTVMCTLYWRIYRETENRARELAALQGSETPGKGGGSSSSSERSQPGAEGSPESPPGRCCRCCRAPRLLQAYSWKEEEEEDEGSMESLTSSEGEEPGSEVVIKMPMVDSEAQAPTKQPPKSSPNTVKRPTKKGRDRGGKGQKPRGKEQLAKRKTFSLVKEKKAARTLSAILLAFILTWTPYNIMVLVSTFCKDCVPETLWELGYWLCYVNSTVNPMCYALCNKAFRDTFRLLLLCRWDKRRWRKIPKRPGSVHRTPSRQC

[2] = molecular target: T2, Muscarinic acetylcholine receptor M2 (Rattus norvegicus, UniProt P10980); test: Compound was evaluated for its binding affinity towards M2 receptor in rat brainstem; assay type: tissue-based, Brain
T2 sequence (P10980 whole entry): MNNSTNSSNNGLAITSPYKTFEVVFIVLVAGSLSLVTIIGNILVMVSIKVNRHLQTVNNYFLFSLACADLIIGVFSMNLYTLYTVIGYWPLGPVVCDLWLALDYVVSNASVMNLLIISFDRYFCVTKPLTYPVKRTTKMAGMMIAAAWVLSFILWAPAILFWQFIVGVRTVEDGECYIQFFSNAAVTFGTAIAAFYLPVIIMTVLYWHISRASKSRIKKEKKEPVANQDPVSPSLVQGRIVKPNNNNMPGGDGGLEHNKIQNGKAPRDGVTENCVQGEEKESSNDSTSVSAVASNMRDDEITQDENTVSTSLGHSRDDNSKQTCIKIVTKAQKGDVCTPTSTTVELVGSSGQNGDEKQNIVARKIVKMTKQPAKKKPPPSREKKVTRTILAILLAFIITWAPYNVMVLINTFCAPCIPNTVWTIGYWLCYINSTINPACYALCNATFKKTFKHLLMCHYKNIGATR

[3] = molecular target: T1, Muscarinic acetylcholine receptor M1; test: Compound was evaluated for its binding affinity towards muscarinic acetylcholine receptor in rat cortex
Summary of the method: (§1)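 Rat fronto-parietal cortex homogenised 1:200 w/v in 50 mM Na-K phosphate, pH 7.4; 0.5 mg tissue competed against [3H]pirenzepine (6 nM) for 1 h at 25 °C, filtered on polyethylenimine-treated GF/B. Nonspecific binding with 10 µM atropine. IC50 converted to Ki by Cheng-Prusoff.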

[4] = molecular target: T3, Muscarinic acetylcholine receptor M1 (Rattus norvegicus) (UniProt P08482); test: Intrinsic activity against Muscarinic acetylcholine receptor M1 in rat cortex (activity expressed as % response of that produced by carbachol); assay type: functional
T3 sequence (whole entry): T1 sequence (P08482 whole entry)
Summary of the method: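 Dissociated male Sprague-Dawley rat cortex, rejuvenated in oxygenated Krebs-Henseleit (final step with 10 mM Li+), labeled 60 min at 37 °C with [3H]inositol. Compound at 1 mM added for 60 min under 95% O2/5% CO2; [3H]inositol 1-phosphate isolated on Dowex. Response scaled to 1 mM carbachol PI hydrolysis (100%).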

[5] = molecular target: T2, Muscarinic acetylcholine receptor M2; test: Compound was evaluated for its binding affinity towards muscarinic acetylcholine receptor M2 in rat brainstem; assay type: tissue-based, Brain
Summary of the method: (§2)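 Rat pons-medulla homogenised 1:200 w/v in 50 mM sodium phosphate, pH 7.4; 0.5 mg tissue with 0.2 nM [3H]QNB and varying unlabeled ligand, 75 min at 25 °C. IC50 corrected to Ki by Cheng-Prusoff.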

[6] = molecular target: T4, Muscarinic acetylcholine receptor M2 (Rattus norvegicus) (UniProt P10980); test: Intrinsic activity against muscarinic acetylcholine receptor M2 in rat striatum (activity expressed as % response of that produced by carbachol); assay type: functional, tissue-based
T4 sequence (whole entry): T2 sequence (P10980 whole entry)
Summary of the method: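 Dissociated rat striatum prelabeled 45 min at 37 °C with [3H]adenine, then 30 min with 1.5 mM IBMX before 10 µM forskolin plus 100 µM compound for 10 min; stopped with TCA, [3H]cAMP by ion-exchange columns. Inhibition of cAMP scaled to that of 100 µM carbachol (100%).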

[7] = molecular target: T1, Muscarinic acetylcholine receptor M1; test: Compound was evaluated for its binding affinity towards Muscarinic acetylcholine receptor M1 in rat cortex; summary of the method: as §1
[8] = molecular target: T2, Muscarinic acetylcholine receptor M2; test: Compound was evaluated for its binding affinity towards Muscarinic acetylcholine receptor M2 in rat brainstem; assay type: tissue-based, Brain; summary of the method: as §2

Row | SMILES | Ki [1] [µM] | Ki [2] [µM] | Ki [3] [nM] | Response [4] [%] | Ki [5] [nM] | further results
1 | CN1CCCC[C@H]1CC#CCN1CCCC1=O | 5.38 | 7.06 | – | – | – | –
2 | O=C1CCCN1CC#CCN1CCC1 | – | – | 2250 | 46.2 | 27.4 | Response [6]: 105%
3 | O=C1CCCN1CC#CC[C@@H]1CCCCN1 | 27.6 | 15.8 | – | – | – | –
4 | CN1CCC[C@H]1CC#CCN1CCCC1=O | 10.5 | 10.8 | – | – | – | –
5 | O=C1CCCN1CC#CCN1CCCC1 [OXOTREMORINE] | – | – | 196 | 13.7 | 84 | –
6 | CN1CCC[C@@H]1CC#CCN1CCCC1=O | 5.46 | 5.86 | – | – | – | –
7 | O=C1CCCN1CC#CC[C@@H]1CCCN1 | 40.5 | 5.64 | – | – | – | –
8 | CNCC#CCN1CCCC1=O | – | – | 65500 | 5.7 | 38100 | Response [6]: 36.3%
9 | CN(C)CC#CCN1CCCC1=O | – | – | – | – | – | Ki [7]: 15.9 µM; Ki [8]: 926 nM
10 | O=C1CCCN1CC#CC[C@H]1CCCCN1 | 3.03 | 0.636 | – | – | – | –
11 | CCN(C)CC#CCN1CCCC1=O | – | – | 2690 | 2.75 | 813 | Response [6]: 91.6%
12 | CN1CCCC[C@@H]1CC#CCN1CCCC1=O | 1.2 | 3.66 | – | – | – | –
13 | O=C1CCCN1CC#CC[C@H]1CCCN1 | 3.07 | 2.46 | – | – | – | –
